The subject of test [1] is T1, Gamma-crystallin D (Homo sapiens), P07320 [W43R].
T1 sequence (whole entry): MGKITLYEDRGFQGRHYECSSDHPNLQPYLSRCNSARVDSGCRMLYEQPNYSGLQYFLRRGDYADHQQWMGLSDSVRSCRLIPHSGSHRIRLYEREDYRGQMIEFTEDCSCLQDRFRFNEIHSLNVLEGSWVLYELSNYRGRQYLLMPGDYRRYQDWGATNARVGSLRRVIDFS
Kind of test: Inhibition of gamma-crystallin D W43R mutant (unknown origin)-induced cytotoxicity in human HeLa cells assessed as increase in cell viability at 0.04 to 4 uM incubated for 12 hrs by CCK8 assay. The format is cell-based. Background: Tetrazolium dyes change colour on reduction, which living cells bring about.

Test [2] concerns T2, Beta-crystallin B2 (Homo sapiens), P43320 [V187E].
T2 sequence (whole entry): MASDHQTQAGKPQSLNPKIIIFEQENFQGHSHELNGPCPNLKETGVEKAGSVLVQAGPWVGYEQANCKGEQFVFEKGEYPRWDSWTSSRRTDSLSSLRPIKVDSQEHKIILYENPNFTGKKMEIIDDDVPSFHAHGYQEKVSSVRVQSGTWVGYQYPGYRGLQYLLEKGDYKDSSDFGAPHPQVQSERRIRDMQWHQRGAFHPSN
Kind of test: Inhibition of beta-crystallin B2 V187E mutant (unknown origin)-induced cytotoxicity in human HLE-B3 cells assessed as increase in cell viability at 0.04 to 4 uM incubated for 12 hrs by CCK8 assay. The test is classed as cell-based.

The subject of test [3] is T3, Alpha-crystallin B chain (Homo sapiens), P02511 [R120G].
T3 sequence (whole entry): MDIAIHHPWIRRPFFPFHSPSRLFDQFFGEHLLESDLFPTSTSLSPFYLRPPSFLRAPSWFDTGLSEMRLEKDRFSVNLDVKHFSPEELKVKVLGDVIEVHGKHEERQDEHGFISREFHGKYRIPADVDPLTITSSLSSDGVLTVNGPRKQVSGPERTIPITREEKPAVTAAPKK
Put plainly: Induction of redissolving of aggregated alpha-crystallin B R120G mutant (unknown origin) at 200 uM incubated for 24 hrs by transmission-electron-microscopy. The method, boiled down:
(§1)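 Pre-formed amyloid-like fibrils of mutant crystallin proteins were treated with compounds in liposomes or with a liposome vehicle. Fibrillar structures were then examined by negative-stain transmission electron microscopy.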

For test [4], the system named is T4, Gamma-crystallin C (Homo sapiens), P07315 [G129C].
T4 sequence (whole entry): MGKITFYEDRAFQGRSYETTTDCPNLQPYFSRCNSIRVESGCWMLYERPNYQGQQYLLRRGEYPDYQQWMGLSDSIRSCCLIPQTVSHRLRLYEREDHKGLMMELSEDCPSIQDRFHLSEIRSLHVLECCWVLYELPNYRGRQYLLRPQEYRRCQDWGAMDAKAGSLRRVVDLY
Kind of test: Induction of redissolving of aggregated gamma-crystallin C G129C mutant (unknown origin) at 200 uM incubated for 24 hrs by ThT-fluorescence based assay. The method, boiled down:
(§2)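 Purified mutant crystallin proteins, pre-formed into amyloid-like fibrils, were treated with compounds delivered in liposomes, with a liposome-only vehicle control. Redissolution was read as thioflavin T (ThT) fluorescence, n = 3.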

For test [5] the test system is unchanged. Put plainly: Inhibition of gamma-crystallin C G129C mutant (unknown origin)-induced cytotoxicity in human HLE-B3 cells assessed as increase in cell viability at 0.04 to 4 uM incubated for 12 hrs by CCK8 assay. The test is classed as cell-based.
The species named for test [6] is Homo sapiens. Kind of test: Increase in cell viability of human HLE-B3 cells transfected with peGFP-N1 at 0.04 to 4 uM incubated for 12 hrs by CCK8 assay. The format is functional.
The subject of test [7] is T5, Alpha-crystallin A chain (Homo sapiens), P02489 [Y118D].
T5 sequence (whole entry): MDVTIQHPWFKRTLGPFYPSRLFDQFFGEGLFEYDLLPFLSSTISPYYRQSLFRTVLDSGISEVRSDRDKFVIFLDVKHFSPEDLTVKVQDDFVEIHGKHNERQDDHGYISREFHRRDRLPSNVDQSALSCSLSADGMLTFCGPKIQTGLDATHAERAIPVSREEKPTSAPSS
Kind of test: Inhibition of alpha-crystallin A Y118D mutant (unknown origin)-induced cytotoxicity in human HeLa cells assessed as increase in cell viability at 0.04 to 4 uM incubated for 12 hrs by CCK8 assay. The format is cell-based.

Test [8] deals with T1, Gamma-crystallin D (Homo sapiens), P07320 [W43R]. Put plainly: Induction of redissolving of aggregated gamma-crystallin D W43R mutant (unknown origin) at 200 uM incubated for 24 hrs by ThT-fluorescence based assay. The method, boiled down:
as §2

Test [9] shares this test system. Put plainly: Inhibition of gamma-crystallin D W43R mutant (unknown origin)-induced cytotoxicity in human HLE-B3 cells assessed as increase in cell viability at 0.04 to 4 uM incubated for 12 hrs by CCK8 assay. The test is classed as cell-based.
The subject of test [10] is T3, Alpha-crystallin B chain (Homo sapiens), P02511 [R120G]. Kind of test: Inhibition of alpha-crystallin B R120G mutant (unknown origin)-induced cytotoxicity in human HLE-B3 cells assessed as increase in cell viability at 0.04 to 4 uM incubated for 12 hrs by CCK8 assay. The test is classed as cell-based.
For test [11], the system named is T5, Alpha-crystallin A chain (Homo sapiens), P02489 [Y118D]. Put plainly: Inhibition of alpha-crystallin A Y118D mutant (unknown origin)-induced cytotoxicity in human HLE-B3 cells assessed as increase in cell viability at 0.04 to 4 uM incubated for 12 hrs by CCK8 assay. The test is classed as cell-based.
Test [12] deals with HeLa. Put plainly: Increase in cell viability of human HeLa cells transfected with peGFP-N1 at 0.04 to 4 uM incubated for 12 hrs by CCK8 assay. The test is classed as functional, cell-based.
In test [13] the test system is T3, Alpha-crystallin B chain (Homo sapiens), P02511 [R120G]. Kind of test: Induction of redissolving of aggregated alpha-crystallin B R120G mutant (unknown origin) at 200 uM incubated for 24 hrs by ThT-fluorescence based assay. Summed up: as §2
The test system of test [14] is T4, Gamma-crystallin C (Homo sapiens), P07315 [G129C]. Put plainly: Induction of redissolving of aggregated gamma-crystallin C G129C mutant (unknown origin) at 200 uM incubated for 24 hrs by transmission-electron-microscopy. The method, boiled down:
as §1

For test [15], the system named is T5, Alpha-crystallin A chain (Homo sapiens), P02489 [Y118D]. Kind of test: Induction of redissolving of aggregated alpha-crystallin A Y118D mutant (unknown origin) at 200 uM incubated for 24 hrs by transmission-electron-microscopy. Summed up: as §1
The subject of test [16] is T2, Beta-crystallin B2 (Homo sapiens), P43320 [V187E]. Put plainly: Inhibition of beta-crystallin B2 V187E mutant (unknown origin)-induced cytotoxicity in human HeLa cells assessed as increase in cell viability at 0.04 to 4 uM incubated for 12 hrs by CCK8 assay. The format is cell-based.
The test system of test [17] is T6, Alpha-crystallin A chain (Homo sapiens), P02489 [R116C].
T6 sequence (whole entry): T5 sequence (whole entry) with R116C, D118Y
Kind of test: Induction of redissolving of aggregated alpha-crystallin A R116C mutant (unknown origin) at 200 uM incubated for 24 hrs by transmission-electron-microscopy. Summed up: as §1

Test [18] relates to T4, Gamma-crystallin C (Homo sapiens), P07315 [G129C]. Put plainly: Inhibition of gamma-crystallin C G129C mutant (unknown origin)-induced cytotoxicity in human HeLa cells assessed as increase in cell viability at 0.04 to 4 uM incubated for 12 hrs by CCK8 assay. The format is cell-based.
Test [19] has as its system T3, Alpha-crystallin B chain (Homo sapiens), P02511 [R120G]. Kind of test: Inhibition of alpha-crystallin B R120G mutant (unknown origin)-induced cytotoxicity in human HeLa cells assessed as increase in cell viability at 0.04 to 4 uM incubated for 12 hrs by CCK8 assay. The test is classed as cell-based.

SMILES strings stand for the structures. Where a chain is given by its changes, count along the chain named. Active and inactive are the calls of the source. The calls are words filed in the database; no cut-off is given here.

Take `C[C@H](CCCC(C)(C)O)[C@H]1CC[C@@]2(C)C3=C(CC[C@]12C)[C@@]1(C)CC[C@H](O)C(C)(C)[C@@H]1CC3`: the inhibition entry in test [1], in test [2], in [5], in [7], in [9] and in test [10] was “Active” throughout. The inhibition entry in [11], in test [16], in test [18] and in test [19] was “Active” each time. Besides, the result in test [3], in [4], in test [6], in test [8], in test [12] and in test [13] was Active. Also, the outcome in [14], in [15] and in [17] was Active.

As to `C[C@H](CCCC(C)(C)O)[C@H]1CC[C@@]2(C)C3=CC[C@H]4C(C)(C)[C@@H](O)CC[C@]4(C)C3=CC[C@]12C`, the inhibition result in test [1], in test [2], in test [5], in test [7], in [9] and in test [10] was “Active” in each case. Besides, the inhibition result in test [11], in test [16], in test [18] and in test [19] was “Active” in each case. Also, the result in test [6] and in test [12] was Active.

Turning to `C[C@H](CCCC(C)(C)O)[C@H]1CC[C@@]2(C)C3=C(CC[C@]12C)[C@@]1(C)C[C@@H](F)[C@H](O)C(C)(C)[C@@H]1CC3`, the inhibition result in test [1], in [2], in [5], in test [7], in [9] and in test [10] was “Active” each time. The inhibition entry in test [11], in test [16], in test [18] and in test [19] was “Active” in each case. For the same compound, the result in [6] and in test [12] was Active.

Consider `C[C@H](CCCC(C)(C)O)[C@H]1CC[C@@]2(C)C3=C(CC[C@]12C)[C@@]1(C)CCC(=O)C(C)(C)[C@@H]1CC3`, for which the inhibition entry in [1], in [2], in test [5], in test [7], in test [9] and in test [10] was “Active” in each case. The inhibition entry in [11], in [16], in test [18] and in test [19] was “Active” throughout. The result in test [6] and in test [12] was Active.

As for `C[C@H](CCCC(C)(C)O)[C@H]1CC[C@@]2(C)C3=C(CC[C@]12C)[C@@]1(C)C[C@@H](F)[C@@H](O)C(C)(C)[C@@H]1CC3`, the inhibition entry in test [1], in [2], in test [5], in [7], in [9] and in test [10] was “Active” throughout. The inhibition entry in test [11], in test [16], in [18] and in [19] was “Active” in each case. Moreover, the outcome in test [6] and in test [12] was Active.

Regarding `C[C@H](CCCC(C)(C)O)[C@H]1CC[C@@]2(C)[C@@]34CC[C@H]5C(C)(C)/C(=N/O)CC[C@]5(C)[C@]3(CC[C@]12C)O4`, the outcome in test [3], in test [4], in test [8], in [13], in test [14] and in test [15] was inactive. For the same compound, the outcome in test [17] was inactive.

The values above are taken from ChEMBL document CHEMBL4196177, “Synthesis, Evaluation, and Structure-Activity Relationship Study of Lanosterol Derivatives To Reverse Mutant-Crystallin-Induced Protein Aggregation” (J Med Chem, 2018).
